The values below come from ChEMBL document CHEMBL1141179 (J Med Chem, 2005).

Molecules are shown by their SMILES. Bridge positions count the residues as written; N and C are the ends. Square brackets hold non-standard residues; d marks the D form. Peptide text beside a SMILES is read from it.

The species named for test [1] is Rattus norvegicus. In words: Relative potency of compound to inhibit insulin secretion […]. Format: functional.
The species named for test [2] is Rattus norvegicus. The test is described as follows: Relative potency of compound to inhibit glucagon secretion […]. The class given is functional.
For test [3], the species on record is Rattus norvegicus. The test is described as follows: Relative potency of compound to inhibit growth hormone secretion in rat anterior pituitary cells. Format: functional, Pituitary gland cell.
Test [4] addresses Somatostatin receptor type 2 (Homo sapiens, UniProt P30874). The test is described as follows: Inhibition of 125I-[Leu8,D-Trp22,Tyr25]SRIF-28 binding to human somatostatin receptor type 2. The gist of the method:
(§1)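 Human sst2 or sst3 receptor stably expressed in CCL39 cells. 20 µm cryostat sections of cell membrane pellets were used for autoradiographic binding. IC50 (nM) came from competitive displacement. Values are mean ± SEM when N ≥ 3; otherwise mean with single values.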

The target in test [5] is Somatostatin receptor type 3 (Homo sapiens, UniProt P32745). The test is described as follows: Inhibition of 125I-[Leu8,D-Trp22,Tyr25]SRIF-28 binding to human somatostatin receptor type 3. In short, it runs like this: as §1
Sequence of Somatostatin receptor type 3 (P32745 whole entry): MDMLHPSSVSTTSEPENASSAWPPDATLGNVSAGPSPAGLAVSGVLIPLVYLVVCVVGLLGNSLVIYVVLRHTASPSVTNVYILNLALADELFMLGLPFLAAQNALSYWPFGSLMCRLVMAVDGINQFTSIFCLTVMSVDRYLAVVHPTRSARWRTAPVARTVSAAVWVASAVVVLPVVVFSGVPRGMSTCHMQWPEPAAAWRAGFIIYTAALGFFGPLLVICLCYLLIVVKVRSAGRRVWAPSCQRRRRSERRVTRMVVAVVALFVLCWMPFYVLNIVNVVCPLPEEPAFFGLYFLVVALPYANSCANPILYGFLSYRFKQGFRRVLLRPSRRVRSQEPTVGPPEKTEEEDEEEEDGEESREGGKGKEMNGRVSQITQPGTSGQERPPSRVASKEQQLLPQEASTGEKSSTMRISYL
Test [6] has as its target Somatostatin receptor type 4 (Homo sapiens, UniProt P31391). In words: Inhibition of 125I-[Leu8,D-Trp22,Tyr25]SRIF-28 binding to human somatostatin receptor type 4.
The target in test [7] is Somatostatin receptor type 5 (Homo sapiens, UniProt P35346). The test is described as follows: Inhibition of 125I-[Leu8,D-Trp22,Tyr25]SRIF-28 binding to human somatostatin receptor type 5. The gist of the method:
(§2)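 Human sst1 or sst5 receptor stably expressed in CHO-K1 cells. 20 µm cryostat sections of cell membrane pellets were used for receptor autoradiography. IC50 (nM) came from competitive radioligand displacement. Values are mean ± SEM when N ≥ 3; otherwise mean with single values.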

In test [8] the target is Somatostatin receptor type 1 (Homo sapiens, UniProt P30872). The test is described as follows: Inhibition of 125I-[Leu8,D-Trp22,Tyr25]SRIF-28 binding to human somatostatin receptor type 1. In short, it runs like this: as §2
Sequence of Somatostatin receptor type 1 (P30872 whole entry): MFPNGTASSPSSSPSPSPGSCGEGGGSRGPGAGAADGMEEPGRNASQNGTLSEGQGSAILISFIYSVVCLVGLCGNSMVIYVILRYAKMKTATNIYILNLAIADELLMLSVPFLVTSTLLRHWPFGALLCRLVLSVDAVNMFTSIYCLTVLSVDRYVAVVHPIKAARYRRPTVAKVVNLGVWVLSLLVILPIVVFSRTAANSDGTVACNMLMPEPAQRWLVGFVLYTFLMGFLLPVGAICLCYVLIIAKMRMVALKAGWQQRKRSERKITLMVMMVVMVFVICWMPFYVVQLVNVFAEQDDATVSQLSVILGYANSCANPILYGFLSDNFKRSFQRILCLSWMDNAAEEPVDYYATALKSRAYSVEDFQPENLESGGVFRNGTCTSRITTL

Sequence of Somatostatin receptor type 5 (P35346 whole entry): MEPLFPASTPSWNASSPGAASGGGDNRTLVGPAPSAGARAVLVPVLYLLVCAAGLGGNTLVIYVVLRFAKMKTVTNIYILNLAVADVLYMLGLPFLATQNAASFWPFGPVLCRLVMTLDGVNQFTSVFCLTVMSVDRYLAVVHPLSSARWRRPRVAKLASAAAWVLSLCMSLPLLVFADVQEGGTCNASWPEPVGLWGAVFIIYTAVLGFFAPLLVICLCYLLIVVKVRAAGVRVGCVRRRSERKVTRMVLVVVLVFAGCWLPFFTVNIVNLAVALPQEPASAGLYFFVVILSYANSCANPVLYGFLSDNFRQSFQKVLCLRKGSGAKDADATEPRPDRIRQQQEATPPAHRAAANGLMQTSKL
Sequence of Somatostatin receptor type 2 (P30874 whole entry): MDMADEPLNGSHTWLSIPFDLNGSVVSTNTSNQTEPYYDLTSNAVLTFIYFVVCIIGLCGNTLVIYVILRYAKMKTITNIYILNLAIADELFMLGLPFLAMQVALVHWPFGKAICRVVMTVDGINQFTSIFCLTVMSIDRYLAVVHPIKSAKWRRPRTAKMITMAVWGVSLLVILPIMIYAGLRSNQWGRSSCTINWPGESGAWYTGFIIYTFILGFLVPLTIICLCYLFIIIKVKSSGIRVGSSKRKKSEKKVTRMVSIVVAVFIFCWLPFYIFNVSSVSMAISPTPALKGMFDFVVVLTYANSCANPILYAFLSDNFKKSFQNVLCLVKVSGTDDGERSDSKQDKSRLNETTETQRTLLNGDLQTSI
Sequence of Somatostatin receptor type 4 (P31391 whole entry): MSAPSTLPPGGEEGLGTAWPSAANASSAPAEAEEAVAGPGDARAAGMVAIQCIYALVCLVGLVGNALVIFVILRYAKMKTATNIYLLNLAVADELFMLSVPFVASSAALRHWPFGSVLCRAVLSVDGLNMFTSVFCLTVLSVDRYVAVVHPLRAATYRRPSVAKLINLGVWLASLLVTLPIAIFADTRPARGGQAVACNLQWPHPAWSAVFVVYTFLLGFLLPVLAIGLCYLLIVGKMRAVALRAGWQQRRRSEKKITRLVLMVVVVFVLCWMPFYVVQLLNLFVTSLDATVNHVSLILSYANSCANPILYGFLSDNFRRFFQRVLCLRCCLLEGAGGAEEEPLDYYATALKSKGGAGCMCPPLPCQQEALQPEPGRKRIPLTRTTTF

`C[C@@H](O)[C@@H]1NC(=O)[C@H](CCCCN)NC(=O)[C@@H](Cc2c[nH]c3ccccc23)NC(=O)[C@H](Cc2ccccc2)NC(=O)[C@H](Cc2ccccc2)NC(=O)[C@H](CCCCN)NC(=O)[C@@H](N)CSSC[C@@H](C(=O)O)NC(=O)[C@H](Cc2ccccc2)NC1=O`: the Relative potency in the test filed under Rattus norvegicus [1] was determined as 310; in the test listed under Rattus norvegicus [2], 115; in the test filed under Rattus norvegicus [3], 15.

With `C[C@@H](O)[C@@H]1NC(=O)[C@H](CCCCN)NC(=O)[C@@H](Cc2c[nH]c3ccccc23)NC(=O)[C@H](Cc2ccccc2)NC(=O)[C@H](Cc2ccccc2)NC(=O)[C@H](CC(N)=O)NC(=O)[C@@H](N)CSSC[C@@H](C(=O)O)NC(=O)[C@H](Cc2ccccc2)NC1=O`, the Relative potency in the test listed under Rattus norvegicus [1] is on record as 72; in the test filed under Rattus norvegicus [2], less than 1; in the test filed under Rattus norvegicus [3] it was less than 1.

For the molecule `C[C@@H](O)[C@@H]1NC(=O)[C@H](CCCCN)NC(=O)[C@@H](Cc2c[nH]c3ccccc23)NC(=O)[C@H](Cc2ccccc2)NC(=O)[C@H](Cc2ccccc2)NC(=O)[C@@H](N)CSSC[C@@H](C(=O)O)NC1=O`, the Relative potency in the test listed under Rattus norvegicus [1] was less than 1; in the test listed under Rattus norvegicus [2], less than 1; in the test filed under Rattus norvegicus [3], 0.07.

For orientation: IC50 means the concentration at which inhibition is half-maximal. A low value points to greater potency. With `CC(C)NCc1ccc(C[C@@H]2NC(=O)[C@@H](Cc3c[nH]c4ccccc34)NC(=O)[C@@H]3CCC(=O)NCC(=O)NCC[C@H](NC(=O)[C@H](Cc4ccccc4)NC(=O)[C@H]([C@@H](C)O)NC2=O)C(=O)N[C@@H](CO)C(=O)N[C@H](C(=O)O)CSSC[C@H](NC(=O)[C@@H](N)Cc2ccc(O)cc2)C(=O)N[C@@H](CCCCN)C(=O)N[C@@H](Cc2ccccc2)C(=O)N3)cc1`, the IC50 in test [4], in test [5], in test [6], in test [7] and in test [8] was more than 1000 nM each time.

In the case of `CC(C)NCc1ccc(C[C@@H]2NC(=O)[C@@H](Cc3c[nH]c4ccccc34)NC(=O)[C@@H]3CCC(=O)NCCCCC[C@H](NC(=O)[C@H](Cc4ccccc4)NC(=O)[C@H]([C@@H](C)O)NC2=O)C(=O)N[C@@H](CO)C(=O)N[C@H](C(=O)O)CSSC[C@H](NC(=O)[C@@H](N)Cc2ccc(O)cc2)C(=O)N[C@@H](CCCCN)C(=O)N[C@@H](Cc2ccccc2)C(=O)N3)cc1`, the half-maximal inhibitory concentration (IC50) in test [4] was more than 1000 nM; in test [5], more than 1000 nM; in test [6], more than 1000 nM; in test [7], more than 1000 nM; in test [8] it was 94 nM.

With `C[C@@H](O)[C@@H]1NC(=O)[C@H](Cc2ccccc2)NC(=O)[C@H]([C@@H](C)O)NC(=O)[C@H](CCCCN)NC(=O)[C@@H](Cc2c[nH]c3ccccc23)NC(=O)[C@H](Cc2ccccc2)NC(=O)[C@H](Cc2ccccc2)NC(=O)[C@H](CC(N)=O)NC(=O)[C@@H](N)CSSC[C@@H](C(=O)O)NC1=O`, the Relative potency in the test listed under Rattus norvegicus [1] is recorded as 75; in the test listed under Rattus norvegicus [3], 8.

For `CC(C)NCc1ccc(C[C@@H]2NC(=O)[C@@H](Cc3c[nH]c4ccccc34)NC(=O)[C@@H]3CCC(=O)NCCCCCC[C@H](NC(=O)[C@H](Cc4ccccc4)NC(=O)[C@H]([C@@H](C)O)NC2=O)C(=O)N[C@@H](CO)C(=O)N[C@H](C(=O)O)CSSC[C@H](NC(=O)[C@@H](N)Cc2ccc(O)cc2)C(=O)N[C@@H](CCCCN)C(=O)N[C@@H](Cc2ccccc2)C(=O)N3)cc1`, the IC50 was more than 1000 nM in test [4]; more than 1000 nM in test [5]; more than 1000 nM in test [6]; more than 1000 nM in test [7]; 16 nM in test [8].

On to `CC(C)NCc1ccc(C[C@@H]2NC(=O)[C@@H](Cc3c[nH]c4ccccc34)NC(=O)[C@@H]3CCC(=O)NCCCC[C@H](NC(=O)[C@H](Cc4ccccc4)NC(=O)[C@H]([C@@H](C)O)NC2=O)C(=O)N[C@@H](CO)C(=O)N[C@H](C(=O)O)CSSC[C@H](NC(=O)[C@@H](N)Cc2ccc(O)cc2)C(=O)N[C@@H](CCCCN)C(=O)N[C@@H](Cc2ccccc2)C(=O)N3)cc1`, for which the IC50 is more than 1000 nM in test [4]; more than 1000 nM in test [5]; more than 1000 nM in test [6]; more than 1000 nM in test [7]; 53 nM in test [8].

`CC(C)NCc1ccc(C[C@@H]2NC(=O)[C@@H](Cc3c[nH]c4ccccc34)NC(=O)[C@@H]3CCC(=O)NCCCCC[C@@H](NC(=O)[C@H](Cc4ccccc4)NC(=O)[C@H]([C@@H](C)O)NC2=O)C(=O)N[C@@H](CO)C(=O)N[C@H](C(=O)O)CSSC[C@H](NC(=O)[C@@H](N)Cc2ccc(O)cc2)C(=O)N[C@@H](CCCCN)C(=O)N[C@@H](Cc2ccccc2)C(=O)N3)cc1`: the half-inhibitory concentration (IC50) is more than 1000 nM in test [4]; more than 1000 nM in test [5]; 99 nM in test [6]; more than 1000 nM in test [7]; 782 nM in test [8].

For `C[C@@H](O)[C@@H]1NC(=O)[C@H](Cc2ccccc2)NC(=O)[C@H]([C@@H](C)O)NC(=O)[C@H](CCCCN)NC(=O)[C@@H](Cc2c[nH]c3ccccc23)NC(=O)[C@H](Cc2ccccc2)NC(=O)[C@H](Cc2ccccc2)NC(=O)[C@@H](N)CSSC[C@@H](C(=O)O)NC(=O)[C@H](CO)NC1=O`, the figures for the Relative potency in the test filed under Rattus norvegicus [1], in the test listed under Rattus norvegicus [2] and in the test filed under Rattus norvegicus [3] were 700, less than 1 and 110, respectively.

Take `NCCCC[C@@H]1NC(=O)[C@@H](Cc2c[nH]c3ccccc23)NC(=O)[C@H](Cc2ccccc2)NC(=O)[C@H](Cc2ccccc2)NC(=O)[C@@H](N)CSSC[C@@H](C(=O)O)NC(=O)[C@H](Cc2ccccc2)NC1=O`: the Relative potency is given as less than 1 in the test listed under Rattus norvegicus [1], less than 1 in the test listed under Rattus norvegicus [2] and less than 0.01 in the test filed under Rattus norvegicus [3].

As for `CC(C)NCc1ccc(C[C@@H]2NC(=O)[C@@H](Cc3c[nH]c4ccccc34)NC(=O)[C@@H]3CCC(=O)NCCC[C@H](NC(=O)[C@H](Cc4ccccc4)NC(=O)[C@H]([C@@H](C)O)NC2=O)C(=O)N[C@@H](CO)C(=O)N[C@H](C(=O)O)CSSC[C@H](NC(=O)[C@@H](N)Cc2ccc(O)cc2)C(=O)N[C@@H](CCCCN)C(=O)N[C@@H](Cc2ccccc2)C(=O)N3)cc1`, the IC50 in test [4] is more than 1000 nM; in test [5], more than 1000 nM; in test [6], more than 1000 nM; in test [7], more than 1000 nM; in test [8] it was 554 nM.

`CC(C)NCc1ccc(C[C@@H]2NC(=O)[C@@H](Cc3c[nH]c4ccccc34)NC(=O)[C@@H]3CCC(=O)NCCCCCC[C@@H](NC(=O)[C@H](Cc4ccccc4)NC(=O)[C@H]([C@@H](C)O)NC2=O)C(=O)N[C@@H](CO)C(=O)N[C@H](C(=O)O)CSSC[C@H](NC(=O)[C@@H](N)Cc2ccc(O)cc2)C(=O)N[C@@H](CCCCN)C(=O)N[C@@H](Cc2ccccc2)C(=O)N3)cc1`: the half-inhibitory concentration (IC50) in test [4] was more than 1000 nM; in test [5], 772 nM; in test [6], more than 1000 nM; in test [7] it was more than 1000 nM; in test [8], 204 nM.

`C[C@@H](O)[C@@H]1NC(=O)[C@H](CCCCN)NC(=O)[C@@H](Cc2c[nH]c3ccccc23)NC(=O)[C@H](Cc2ccccc2)NC(=O)[C@H](Cc2ccccc2)NC(=O)[C@@H](N)CSSC[C@@H](C(=O)O)NC(=O)[C@H](Cc2ccccc2)NC1=O` (H-CFF[dW]KTFC-OH; disulfide 1-8): the Relative potency in the test filed under Rattus norvegicus [1] is on record as 45; in the test filed under Rattus norvegicus [2], 7; in the test listed under Rattus norvegicus [3], 4.
